These results are taken from publication PMC5766413 (European journal of pharmacology, 2017).

Where two headings read alike, the source gives them in different places. A value given as a limit tells only on which side of the number the result lay.

The subject of data set [1] is NK1 receptor. The conditions noted are these: minipigs; ref unpublished observations; cited from earlier work.
Data set [2] relates to NK1 receptor. The conditions noted are these: dogs; ref unpublished observations; cited from earlier work.
Data set [3] deals with NK1 receptor. The conditions noted are these: monkeys; ref unpublished observations; cited from earlier work.
For data set [4], the system named is blood pressure of anesthetized, acutely spinalized rats. Nature of the data set: Blood pressure. In kind it is in vivo, rat. The conditions noted are these: up to 30 μg/kg IV and 300 μg/kg SC. In a few lines:
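Female rats were anesthetized with urethane (1.2–1.4 g/kg SC) and kept at 37°C, with the spinal cord transected at T9–T10 at least 60 min before dosing. Test compound was given in 0.9% saline IV (200 μl plus 300 μl saline flush) or SC, vehicle first. Blood pressure was recorded continuously via the carotid artery, with heart rate derived off line from that signal. Values are change from the pre-dose baseline; one-way ANOVA.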

Data set [5] concerns anesthetized, acutely spinalized rats. Description: Other pharmacodynamic observations. Type of data set: in vivo, rat. In a few lines: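 In urethane-anesthetized female rats with T9–T10 cord transection ≥60 min before dosing, vehicle then ascending IV, SC or IM doses of test compound in 0.9% saline were given. Changes in skin color (ear and paw flushing), salivation and lacrimation were recorded when present; respiration was watched visually for obvious changes.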

In data set [6] the test system is colorectum of anesthetized, acutely spinalized rats. Description: Colorectal manometry with balloon catheter. In kind it is in vivo, rat. An outline of the steps:
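Urethane-anesthetized (1.2–1.4 g/kg SC) female rats, cord cut at T9–T10 ≥60 min before dosing, 37°C. Rectal balloon catheter was inflated in 0.1–0.2 ml saline steps to a steady 15–20 mmHg (0.3–0.7 ml total). Vehicle, then ascending SC doses in saline, 20–45 min apart. Pressure AUC over 0–5 min per dose; duration of raised activity noted; mean + S.D., ANOVA with Dunnett's test.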

The subject of data set [7] is human detrusor muscle strips. The conditions noted are these: relative to KCL; ref Palea et al, 1996; cited from earlier work.
Data set [8] concerns blood pressure of guinea pigs. The conditions noted are these: intra-arterial, ref Beattie et al, 1993; cited from earlier work.
The test system of data set [9] is NK2 over NK1 receptors. The conditions noted are these: ref Rupniak et al, unpublished results; cited from earlier work.
Data set [10] deals with bladder of anesthetized, acutely spinalized rats. In kind it is in vivo, rat. An outline of the steps: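 Acutely spinalized (T9–T10, ≥60 min earlier), urethane-anesthetized female rats. Capacity was taken as the mean of three saline fills (0.04–0.1 ml/min, urethra open) until leak. Meatus then clamped, bladder held at 70% capacity; vehicle and ascending IV or SC doses ≥20 min apart. Contraction defined as ≥5 mmHg above baseline within 5 min; onset, time to peak, 30-min AUC and response duration; mean + S.D.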

Take `COc1ccccc1CN[C@H]1CCCN[C@H]1c1ccccc1` [CP-99,994]: the “Effect on transient hypotension after IV injection of NKA and LMN-NKA” value in [1], in [2] and in [3] was “blocked” each time.

Consider spantide I, for which the “Effect on transient hypotension after IV injection of NKA and LMN-NKA” value in data set [1], in data set [2] and in data set [3] was “blocked” in each case.

With “[Lys^3,Gly^8-R-gamma-lactam-Leu^9]-NKA(3–10) [GR 64349]”, the “Blood pressure effect” value in [4] is reported as “No significant blood pressure changes”; in data set [8], “transient drop in blood pressure”. For the same compound, in data set [5] (LMN-NKA up to 300 μg/kg SC or IM, NKA and GR 64349 at the doses tested), the “Respiration (visual observation, words)” value is “No obvious changes in respiration”. Besides, the “Flushing” value in [5] (NKA at similar, GR 64349 at higher doses compared to LMN-NKA) was “transient flushing of the ears and paws”. In addition, the “Duration of action on colorectal pressure” value in data set [6] (SC 100 and 300 μg/kg) was 20 to 25 min. In addition, the “Increase in colorectal pressure” value in data set [6] (SC, highest doses tested were 100 and 300 μg/kg) is on record as “only at the highest doses tested”. In data set [7], the “Maximal contraction of detrusor muscle strips” value is given as “equivalent to maximal KCL-induced contractions”. Further, the “Selectivity for NK2 over NK1 receptors” value in data set [9] is above 250 fold. The “Duration of the bladder pressure response” value in [10] (1 μg/kg IV, N=3, mean ± S.D.) is 1.5 ± 0.07 min; in [10] (300 μg/kg SC, N=4 for GR 64349, N=11 for LMN-NKA, mean ± S.D.), 23.9 ± 12.22 min. In [10] (0.01–10 μg/kg IV and 1–300 μg/kg SC), the “Onset of the increase in bladder pressure” value is listed as below 1 min.
